{"source": "the RNAGym collection of RNA variant scans (doi:10.1002/anie.201605470)", "parents": {"B1": {"name": "Osa-1-4 twister ribozyme (parent)", "chain": "CCGCCUAACACUGCCAAUGCCGGUCCCAAGCCCGGAUAAAAGUGGAGGGGGCGG"}}}
{"variants_of": "B1", "assay": "self-cleavage, relative activity (ratio to wild type); higher = more cleavage; co-transcriptional", "in_short": "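A DNA template was synthesised for a 54-nucleotide twister ribozyme from Oryza sativa, with 97 % wild-type base and 1 % of each other base at each of the 48 positions downstream of the cleavage site. The ribozyme cleaved itself co-transcriptionally during 2 h of in vitro transcription at 37 °C. Reverse transcription with a template-switching oligonucleotide, PCR amplification and deep sequencing followed, and cleavage status came from reads with or without upstream sequence. Relative activity is the fraction cleaved normalised to wild type.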"}
{"variant": "CCGCCUAACACUGCCAAUGCCGAUCCCAAGCCCGGAUAAAAGUGGAGGGGGCGC", "self-cleavage": 0.21}
{"variant": "CCGCCUAACACUGCCAAUGCCGAUCCCAAGCCCGGAUAAAAGUGGAGGGGGCGU", "self-cleavage": 0.41}
{"variant": "CCGCCUAACACUGCCAAUGCCGAUCCCAAGCCCGGAUAAAAGUGGAGGGGGCGA", "self-cleavage": 0.2}
{"variant": "CCGCCUAACACUGCCAAUGCCGAUCCCAAGCCCGGAUAAAAGUGGAGGGAGCGG", "self-cleavage": 0.23}
{"variant": "CCGCCUAACACUGCCAAUGCCGAUCCCAAGCCCGGAUAAAAGUGGAGGGCGCGG", "self-cleavage": 0.14}
{"variant": "CCGCCUAACACUGCCAAUGCCGAUCCCAAGCCCGGAUAAAAGUGGAGGGUGCGG", "self-cleavage": 0.3}
{"variant": "CCGCCUAACACUGCCAAUGCCGAUCCCAAGCCCGGAUAAAAGUGGAAGGGGCGG", "self-cleavage": 0.07}
{"variant": "CCGCCUAACACUGCCAAUGCCGAUCCCAAGCCCGGAUAAAAGUGGAUGGGGCGG", "self-cleavage": 0.06}
{"variant": "CCGCCUAACACUGCCAAUGCCGAUCCCAAGCCCGGAUAAAAGUGGACGGGGCGG", "self-cleavage": 0.06}
{"variant": "CCGCCUAACACUGCCAAUGCCGAUCCCAAGCCCGGAUAAAAAUGGAGGGGGCGG", "self-cleavage": 0.08}
{"variant": "CCGCCUAACACUGCCAAUGCCGAUCCCAAGCCCGGAUAAAAUUGGAGGGGGCGG", "self-cleavage": 0.05}
{"variant": "CCGCCUAACACUGCCAAUGCCGAUCCCAAGCCCGGAUAAAACUGGAGGGGGCGG", "self-cleavage": 0.07}
{"variant": "CCGCCUAACACUGCCAAUGCCGAUCCCAAGCCCGGAUAAAAGUCGAGGGGGCGG", "self-cleavage": 0.27}
{"variant": "CCGCCUAACACUGCCAAUGCCGAUCCCAAGCCCGGAUAAAAGUAGAGGGGGCGG", "self-cleavage": 0.15}
{"variant": "CCGCCUAACACUGCCAAUGCCGAUCCCAAGCCCGGAUAAAAGUUGAGGGGGCGG", "self-cleavage": 0.18}
{"variant": "CCGCCUAACACUGCCAAUGCCGCUCCCAAGCCCUGAUAAAAGUGGAGGGGGCGG", "self-cleavage": 0.04}
{"variant": "CCGCCUAACACUGCCAAUGCCGCUCCCAAGCCCCGAUAAAAGUGGAGGGGGCGG", "self-cleavage": 0.04}
{"variant": "CCGCCUAACACUGCCAAUGCCGCUCCCAAGCCCAGAUAAAAGUGGAGGGGGCGG", "self-cleavage": 0.06}
{"variant": "CCGCCUAACACUGCCAACGCCGAUCCCAAGCCCGGAUAAAAGUGGAGGGGGCGG", "self-cleavage": 0.49}
{"variant": "CCGCCUAACACUGCCAAAGCCGAUCCCAAGCCCGGAUAAAAGUGGAGGGGGCGG", "self-cleavage": 0.59}
{"variant": "CCGCCUAACACUGCCAAGGCCGAUCCCAAGCCCGGAUAAAAGUGGAGGGGGCGG", "self-cleavage": 0.38}
{"variant": "CCGCCUAACACUGCCAAUGCCUGUCCCAAGCCCGGAUAAAAGUGGAGGGGUCGG", "self-cleavage": 0.38}
{"variant": "CCGCCUAACACUGCCAAUGCCUGUCCCAAGCCCGGAUAAAAGUGGAGGGGACGG", "self-cleavage": 0.1}
{"variant": "CCGCCUAACACUGCCAAUGCCUGUCCCAAGCCCGGAUAAAAGUGGAGGGGCCGG", "self-cleavage": 0.08}
{"variant": "CCGCCUAACACUGCCAAUGCCUGUCCCAAGCCCGGAUAAAAGUGGAGGGGGCGC", "self-cleavage": 0.64}
{"variant": "CCGCCUAACACUGCCAAUGCCUGUCCCAAGCCCGGAUAAAAGUGGAGGGGGCGU", "self-cleavage": 0.6}
{"variant": "CCGCCUAACACUGCCAAUGCCUGUCCCAAGCCCGGAUAAAAGUGGAGGGGGCGA", "self-cleavage": 0.58}
{"variant": "CCGCCUAACACAGCCAAUGCCUGUCCCAAGCCCGGAUAAAAGUGGAGGGGGCGG", "self-cleavage": 0.13}
{"variant": "CCGCCUAACACCGCCAAUGCCUGUCCCAAGCCCGGAUAAAAGUGGAGGGGGCGG", "self-cleavage": 0.1}
{"variant": "CCGCCUAACACGGCCAAUGCCUGUCCCAAGCCCGGAUAAAAGUGGAGGGGGCGG", "self-cleavage": 0.05}
{"variant": "CCGCCUAACACAGCCAAUGCCGAUCCCAAGCCCGGAUAAAAGUGGAGGGGGCGG", "self-cleavage": 0.1}
{"variant": "CCGCCUAACACGGCCAAUGCCGAUCCCAAGCCCGGAUAAAAGUGGAGGGGGCGG", "self-cleavage": 0.07}
{"variant": "CCGCCUAACACCGCCAAUGCCGAUCCCAAGCCCGGAUAAAAGUGGAGGGGGCGG", "self-cleavage": 0.08}
{"variant": "CCGCCUAACACUGCCAAUGCCUGUCCCAAGCCCGGAUAAAAGUGGAGGGUGCGG", "self-cleavage": 0.75}
{"variant": "CCGCCUAACACUGCCAAUGCCUGUCCCAAGCCCGGAAAAAAGUGGAGGGGGCGG", "self-cleavage": 0.93}
{"variant": "CCGCCUAACACUGCCAAUGCCUGUCCCAAGCCCGGAGAAAAGUGGAGGGGGCGG", "self-cleavage": 0.92}
{"variant": "CCGCCUAACACUGCCAAUGCCUGUCCCAAGCCCGGACAAAAGUGGAGGGGGCGG", "self-cleavage": 0.55}
{"variant": "CCGCCUAACACUGCCAAUGCCGAUCCCAAGCCCGGAUAAAAGUGGAGGGGCCGG", "self-cleavage": 0.07}
{"variant": "CCGCCUAACACUGCCAAUGCCGAUCCCAAGCCCGGAUAAAAGUGGAGGGGUCGG", "self-cleavage": 0.08}
{"variant": "CCGCCUAACACUGCCAAUGCCGAUCCCAAGCCCGGAUAAAAGUGGAGGGGACGG", "self-cleavage": 0.09}
{"variant": "CCGCCUAACACUGCCAAUGCCGAUCCCAAGCCCGGAUAAAAGUGGAGUGGGCGG", "self-cleavage": 0.05}
{"variant": "CCGCCUAACACUGCCAAUGCCGAUCCCAAGCCCGGAUAAAAGUGGAGCGGGCGG", "self-cleavage": 0.06}
{"variant": "CCGCCUAACACUGCCAAUGCCGAUCCCAAGCCCGGAUAAAAGUGGAGAGGGCGG", "self-cleavage": 0.05}
{"variant": "CCGCCUAACACUGCCAAUGCCGAUCCCAAGCCCGGAGAAAAGUGGAGGGGGCGG", "self-cleavage": 0.78}
{"variant": "CCGCCUAACACUGCCAAUGCCGAUCCCAAGCCCGGAAAAAAGUGGAGGGGGCGG", "self-cleavage": 0.77}
{"variant": "CCGCCUAACACUGCCAAUGCCGAUCCCAAGCCCGGACAAAAGUGGAGGGGGCGG", "self-cleavage": 0.72}
{"variant": "CCGCCUAACACUGCCAAUGCCGAUCCCAAGCCCGAAUAAAAGUGGAGGGGGCGG", "self-cleavage": 0.14}
{"variant": "CCGCCUAACACUGCCAAUGCCGAUCCCAAGCCCGUAUAAAAGUGGAGGGGGCGG", "self-cleavage": 0.13}
{"variant": "CCGCCUAACACUGCCAAUGCCGAUCCCAAGCCCGCAUAAAAGUGGAGGGGGCGG", "self-cleavage": 0.08}
